# The source made the active and inactive calls. The rule behind the calls is not given here.
# Key:
# [1] = Selectivity for bloodstream form of Trypanosoma brucei brucei MITat1.1 over human HL60 cells; set-up: species or system HL-60
# In short: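 Both were measured by seeding at 2×10^5 cells/ml with varying inhibitor concentrations, reading absorbance at 540 and 595 nm, and comparing to inhibitor-free controls.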
# [2] = tested on: Trypanosoma brucei brucei; test: Antitrypanosomal activity against bloodstream form of Trypanosoma brucei brucei MITat1.1 after 6 to 8 hrs by Alamar Blue assay; format: functional, organism-based; conditions: in the assay text read “after 24 hrs” for “after 6 to 8 hrs”
# In short: (§1)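 T. b. brucei MITat1.1 cultured in HMI-9 with 10% heat-inactivated FBS, subcultured 1:10 every 24 h to stay in log phase, 37°C, 5% CO2. Seeded at 2×10^5 cells/ml with varying inhibitor concentrations or DMSO alone. Alamar Blue added after 6-8 h, total incubation 24 h. Absorbance read at 540 and 595 nm. EC50 from 4-parameter logistic fit of percent inhibition versus controls.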
# [3] = tested on: Trypanosoma brucei brucei; test: Antitrypanosomal activity against bloodstream form of Trypanosoma brucei brucei MITat1.1 after 24 hrs by Alamar Blue assay
# [4] = tested on: Trypanosoma brucei brucei; test: Antitrypanosomal activity against bloodstream form of Trypanosoma brucei brucei MITat1.1 assessed as increase in multinucleate cells at 55.6 uM after 24 hrs by epifluorescence microscopy relative to untreated control; format: functional, organism-based
# In short: (§2)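 Trypanosomes exposed to the stated concentration at 37°C for 24 h, then fixed 10 min at 37°C in 3% (w/v) paraformaldehyde (final). Washed in PBS with 15 mM sodium azide, then in water, and settled on poly-L-lysine coated coverslips. Kinetoplast/nucleus counts and morphology scored by epifluorescence microscopy against an untreated control.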
# [5] = tested on: Trypanosoma brucei brucei; test: Antitrypanosomal activity against bloodstream form of Trypanosoma brucei brucei MITat1.1 assessed as bigeye phenotype at 55.6 uM after 24 hrs by epifluorescence microscopy relative to untreated control; format: functional, organism-based; in short: as §2
# [6] = tested on: Trypanosoma brucei brucei; test: Antitrypanosomal activity against bloodstream form of Trypanosoma brucei brucei; format: functional, organism-based; in short: as §1
# HL-60 = test: Cytotoxicity against human HL60 cells after 48 hrs by Alamar Blue assay; format: cell-based; conditions: hl-60, 48 h
# In short: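 HL-60 cells grown in RPMI-1640 with 10% heat-inactivated FBS, penicillin/streptomycin and 2 mM L-glutamine, 37°C, 5% CO2. Seeded at 2×10^5 cells/ml with varying inhibitor concentrations or DMSO alone. Alamar Blue added after 30-32 h, total incubation 48 h. Absorbance read at 540 and 595 nm. EC50 derived from percent signal inhibition versus inhibitor-free controls.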
# [7] = tested on: Trypanosoma brucei brucei; test: Antitrypanosomal activity against bloodstream form of Trypanosoma brucei brucei MITat1.1 assessed as increase in multinucleate cells at 0.78 uM after 24 hrs by epifluorescence microscopy relative to untreated control; format: functional, organism-based; in short: as §2
# [8] = tested on: Trypanosoma brucei brucei; test: Antitrypanosomal activity against bloodstream form of Trypanosoma brucei brucei MITat1.1 assessed as bigeye phenotype at 0.78 uM after 24 hrs by epifluorescence microscopy relative to untreated control; format: functional, organism-based; in short: as §2
EC50 [3] [µM],EC50 [2] [µM],IC50 [6] [µM],SMILES,Selectivity ratio [1],Activity [2],Activity [4],Activity [5],Activity (HL-60),Activity [7],Activity [8]
0.66,–,–,CC(C)(C)OC(=O)NCCCC[C@@H](/C=C/S(=O)(=O)c1ccccc1)NC(=O)[C@H](Cc1ccccc1)NC(=O)OCc1ccccc1,>83,Dose-dependent effect,–,–,–,–,–
–,1.18,–,CC(C)C[C@H](NC(=O)OCc1ccccc1)C(=O)N[C@H](/C=C/S(=O)(=O)c1ccccc1)CCCCNC(=O)OC(C)(C)C,>46.6,Dose-dependent effect,–,–,–,–,–
5.56,–,0.1,CN1CCN(C(=O)N[C@@H](Cc2ccccc2)C(=O)N[C@H](/C=C/S(=O)(=O)c2ccccc2)CCc2ccccc2)CC1 [K-777],> 9.9,Dose-dependent effect,Active,Active,–,–,–
–,0.31,–,COc1cc(Br)c(S(=O)(=O)NCCCC[C@@H](/C=C/S(=O)(=O)c2ccccc2)NC(=O)[C@H](Cc2ccccc2)NC(=O)OCc2ccccc2)cc1OC,>177.4,Dose-dependent effect,–,–,–,–,–
–,0.82,–,CC(C)(C)OC(=O)NCCCC[C@@H](/C=C/C(=O)c1ccccc1)NC(=O)[C@H](Cc1ccccc1)NC(=O)OCc1ccccc1,>67.1,Dose-dependent effect,–,–,Toxic,–,–
–,0.25,–,Cc1ccc(S(=O)(=O)NCCCC[C@@H](/C=C/S(=O)(=O)c2ccccc2)NC(=O)[C@H](Cc2ccccc2)NC(=O)OCc2ccccc2)cc1,>220,Dose-dependent effect,–,–,–,–,–
9.96,–,–,CC(C)(C)OC(=O)NCCCC[C@@H](/C=C/S(=O)(=O)c1ccccc1)NC(=O)[C@@H]1CCCN1C(=O)OCc1ccccc1,>5.7,Dose-dependent effect,–,–,–,–,–
26.4,–,–,CC(C)(C)OC(=O)NCCCC[C@@H](CCS(=O)(=O)c1ccccc1)NC(=O)[C@H](Cc1ccccc1)NC(=O)OCc1ccccc1,>2.1,Dose-dependent effect,–,–,–,–,–
–,22.4,–,Cl.NCCCC[C@@H](/C=C/S(=O)(=O)c1ccccc1)NC(=O)[C@H](Cc1ccccc1)NC(=O)OCc1ccccc1,>2.4,Dose-dependent effect,–,–,–,–,–
–,0.07,–,O=C(N[C@@H](Cc1ccccc1)C(=O)N[C@H](/C=C/S(=O)(=O)c1ccccc1)CCCCNS(=O)(=O)c1cccc2ccccc12)OCc1ccccc1,>785.7,Dose-dependent effect,–,–,–,Active,Active
0.68,–,–,CC(C)(C)OC(=O)NCCCC[C@@H](/C=C/S(=O)(=O)c1cccc2ccccc12)NC(=O)[C@H](Cc1ccccc1)NC(=O)OCc1ccccc1,>80.1,Dose-dependent effect,–,–,–,–,–
–,1.03,–,CC(C)(C)OC(=O)NCCCC[C@@H](/C=C/S(=O)(=O)c1ccc2ccccc2c1)NC(=O)[C@H](Cc1ccccc1)NC(=O)OCc1ccccc1,>53.4,Dose-dependent effect,–,–,–,–,–

# Source: ChEMBL document CHEMBL2417518, “Vinyl sulfone-based peptidomimetics as anti-trypanosomal agents: design, synthesis, biological and computational evaluation” (J Med Chem, 2013)
